Experimental data as given in ChEMBL document CHEMBL1795318, “Development of tetrahydroisoquinoline-based hydroxamic acid derivatives: potent histone deacetylase inhibitors with marked in vitro and in vivo antitumor activities” (J Med Chem, 2011).
pIC50: −log10 of the molar value. One block for each compound: values may come before it. Calls of active or inactive are those of the source. The calls are words filed in the database; no cut-off is given here.

How the values were obtained:
Histone deacetylase 8 = target: T1, Histone deacetylase 8 (Homo sapiens, UniProt Q9BY41); assay: Inhibition of HDAC8 after 30 mins by fluorescence microplate reader
T1 sequence (Q9BY41 whole entry): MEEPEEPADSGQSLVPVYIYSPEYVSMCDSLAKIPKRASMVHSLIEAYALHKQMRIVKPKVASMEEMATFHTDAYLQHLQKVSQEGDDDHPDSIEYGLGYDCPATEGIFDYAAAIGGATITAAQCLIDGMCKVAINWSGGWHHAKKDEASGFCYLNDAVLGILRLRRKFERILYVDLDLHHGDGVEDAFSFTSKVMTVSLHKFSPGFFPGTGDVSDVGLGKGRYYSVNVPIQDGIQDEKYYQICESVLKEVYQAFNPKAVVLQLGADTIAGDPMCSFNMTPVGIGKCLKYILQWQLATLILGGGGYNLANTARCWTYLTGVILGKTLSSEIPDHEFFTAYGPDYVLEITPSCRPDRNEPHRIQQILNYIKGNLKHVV
Method in brief: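 HDAC8 mixed with compound at various concentrations, fluorogenic substrate added, 37 °C for 30 min; stopped with developer containing trypsin and TSA. Fluorescence read after 20 min (ex 390/em 460 nm); inhibition relative to control wells, IC50 by regression of concentration/inhibition data; mean ± SD of at least three determinations.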

HeLa = assay: Cytotoxicity against human HeLa cells after 48 hrs by MTT assay; type: functional, cell-based
K562 = assay: Cytotoxicity against human K562 cells after 48 hrs by MTT assay; type: functional, cell-based; details: K562, 48 h
NB-4 = assay: Cytotoxicity against human NB4 cells after 48 hrs by MTT assay; type: functional, cell-based; details: NB-4, 48 h
Histone deacetylase = assay: Inhibition of HDAC in human HeLa cell nuclear extract after 30 mins by fluorescence microplate reader; type: protein assay
[1] = target: T2, Protein deacetylase HDAC6 (Homo sapiens, UniProt Q9UBN7); assay: Inhibition of HDAC6 in human HeLa cell nuclear extract after 30 mins by fluorescence microplate reader
T2 sequence (Q9UBN7 whole entry): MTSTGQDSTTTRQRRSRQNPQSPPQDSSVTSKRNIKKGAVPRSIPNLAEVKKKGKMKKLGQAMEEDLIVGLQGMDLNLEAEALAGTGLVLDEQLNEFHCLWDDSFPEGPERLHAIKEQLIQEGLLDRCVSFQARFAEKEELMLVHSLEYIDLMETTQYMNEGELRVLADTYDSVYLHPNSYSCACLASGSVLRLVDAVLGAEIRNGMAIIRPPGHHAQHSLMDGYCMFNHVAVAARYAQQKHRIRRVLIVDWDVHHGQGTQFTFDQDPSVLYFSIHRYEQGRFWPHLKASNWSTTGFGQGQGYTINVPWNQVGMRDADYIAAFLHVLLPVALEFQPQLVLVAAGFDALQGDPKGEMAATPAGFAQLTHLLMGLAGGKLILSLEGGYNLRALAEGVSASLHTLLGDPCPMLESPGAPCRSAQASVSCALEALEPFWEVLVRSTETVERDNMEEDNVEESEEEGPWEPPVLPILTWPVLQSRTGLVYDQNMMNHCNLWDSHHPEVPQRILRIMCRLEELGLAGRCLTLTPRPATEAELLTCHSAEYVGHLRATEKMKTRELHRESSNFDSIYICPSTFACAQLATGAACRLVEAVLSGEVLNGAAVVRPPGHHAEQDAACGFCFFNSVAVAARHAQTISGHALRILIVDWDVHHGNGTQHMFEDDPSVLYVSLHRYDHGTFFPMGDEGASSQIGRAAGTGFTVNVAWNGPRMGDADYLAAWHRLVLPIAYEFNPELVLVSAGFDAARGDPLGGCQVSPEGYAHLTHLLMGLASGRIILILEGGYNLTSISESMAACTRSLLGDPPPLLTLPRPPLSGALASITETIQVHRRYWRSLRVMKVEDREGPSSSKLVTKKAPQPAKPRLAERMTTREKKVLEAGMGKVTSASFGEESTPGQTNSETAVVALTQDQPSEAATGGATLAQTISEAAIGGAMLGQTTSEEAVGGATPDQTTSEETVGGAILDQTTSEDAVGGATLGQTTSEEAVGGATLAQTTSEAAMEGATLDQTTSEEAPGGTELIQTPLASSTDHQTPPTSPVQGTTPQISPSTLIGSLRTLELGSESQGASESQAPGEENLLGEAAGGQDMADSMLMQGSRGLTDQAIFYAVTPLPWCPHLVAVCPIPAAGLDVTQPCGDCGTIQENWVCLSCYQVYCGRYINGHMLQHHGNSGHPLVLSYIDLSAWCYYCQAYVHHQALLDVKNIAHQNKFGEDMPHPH

A549 = assay: Cytotoxicity against human A549 cells after 48 hrs by MTT assay; type: functional, cell-based; details: A549, 48 h
Method in brief: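 Cells kept in RPMI1640 with 10% FBS, 37 °C, 5% CO₂; seeded day before dosing, grown ≥4 h, treated with a concentration series for 48 h. MTT 0.5% solution added, 4 h further; formazan dissolved in DMSO 15 min, absorbance at 570 nm. Mean of three experiments.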

MDA-MB-231 [2] = assay: Cytotoxicity against human MDA-MB-231 cells after 48 hrs by MTT assay; type: functional, cell-based; details: MDA-MB-231, 48 h
HL-60 = assay: Cytotoxicity against human HL60 cells after 48 hrs by MTT assay; type: functional, cell-based; details: HL-60, 48 h
[3] = Cytotoxicity against human ES2 cells after 48 hrs by MTT assay; type: functional, cell-based; details: ES-2, 48 h
MDA-MB-231 [4] = assay: Antitumor activity against human MDA-MB-231 cells xenografted in athymic nude mouse assessed as tumor growth inhibition at 90 mg/kg, ip qd for 21 days; type: functional; details: route intraperitoneal
MDA-MB-231 [5] = assay: Antitumor activity against human MDA-MB-231 cells xenografted in athymic nude mouse assessed as tumor growth delay at 90 mg/kg, ip qd for 21 days; type: functional, organism-based; design: dose 90 mg/kg
MDA-MB-231 [6] = assay: Cell cycle arrest in human MDA-MB-231 cells assessed as accumulation at G1 phase at 0.5 uM after 48 hrs by flow cytometry analysis; type: functional, cell-based
MDA-MB-231 [7] = assay: Cell cycle arrest in human MDA-MB-231 cells assessed as accumulation at G2 phase at 2 to 5 uM after 48 hrs by flow cytometry analysis; type: functional, cell-based

Compound: COc1ccc(NC(=O)[C@@H]2Cc3ccc(OCC(=O)NO)cc3CN2C(=O)[C@H](Cc2ccc(O)cc2)NC(=O)OC(C)(C)C)cc1
- pIC50 (Histone deacetylase 8): 6.76

Compound: COc1ccc(NC(=O)[C@@H]2Cc3ccc(OCC(=O)NO)cc3CN2C(=O)[C@@H]2CCCN2)cc1
- pIC50 (Histone deacetylase 8): 6.32

Compound: CC[C@H](C)[C@H](NC(=O)C1CCN(C(=O)OC(C)(C)C)CC1)C(=O)N1Cc2cc(OCC(=O)NO)ccc2C[C@H]1C(=O)Nc1ccc(OC)cc1
- pIC50 (HeLa): < 3.70
- pIC50 (K562): 4.91
- pIC50 (NB-4): 4.17
- IC50 (Histone deacetylase): 214 nM
- pIC50 [1]: 6.79
- pIC50 (Histone deacetylase 8): 6.83

Compound: COc1ccc(NC(=O)[C@@H]2Cc3ccc(OCC(=O)NO)cc3CN2C(=O)[C@H](C)NC(=O)OC(C)(C)C)cc1
- pIC50 (Histone deacetylase 8): 6.74

Compound: COc1ccc(NC(=O)[C@@H]2Cc3ccc(OCC(=O)NO)cc3CN2C(=O)[C@H](CC(C)C)NC(=O)OC(C)(C)C)cc1
- pIC50 (Histone deacetylase 8): 6.79

Compound: CC[C@H](C)[C@@H](CN1Cc2cc(OCC(=O)NO)ccc2C[C@H]1C(=O)Nc1ccc(OC)cc1)NC(=O)OC(C)(C)C
- pIC50 (MDA-MB-231 [2]): 5.66
- pIC50 (HeLa): 4.53
- pIC50 (K562): 5.15
- pIC50 (NB-4): 5.41
- pIC50 (HL-60): 4.37
- pIC50 [3]: 5.14
- T/C (MDA-MB-231 [4]): 47%
- Activity (MDA-MB-231 [5]): Active
- IC50 (Histone deacetylase): 447 nM
- pIC50 [1]: 7.03
- Activity (MDA-MB-231 [6]): Active
- Activity (MDA-MB-231 [7]): Active
- pIC50 (Histone deacetylase 8): 6.58

Compound: COc1ccc(NC(=O)[C@@H]2Cc3ccc(OCC(=O)NO)cc3CN2C(=O)[C@@H]2CCCN2C(=O)OC(C)(C)C)cc1
- pIC50 (Histone deacetylase 8): 6.67

Further lines, with some results ahead:

- pIC50 (Histone deacetylase 8): 5.98
Compound: CC[C@H](C)[C@H](N)C(=O)N1Cc2cc(OCC(=O)NO)ccc2C[C@H]1C(=O)Nc1ccc(OC)cc1

- pIC50 (Histone deacetylase 8): 5.99
Compound: COc1ccc(NC(=O)[C@@H]2Cc3ccc(OCC(=O)NO)cc3CN2C(=O)[C@@H](N)C(C)C)cc1

- pIC50 (Histone deacetylase 8): 6.17
Compound: COc1ccc(NC(=O)[C@@H]2Cc3ccc(OCC(=O)NO)cc3CN2C(=O)[C@@H](N)CC(C)C)cc1

- pIC50 (Histone deacetylase 8): 5.72
Compound: COc1ccc(NC(=O)[C@@H]2Cc3ccc(OCC(=O)NO)cc3CN2Cc2ccccc2)cc1

- pIC50 (Histone deacetylase 8): 6.79
Compound: COc1ccc(NC(=O)[C@@H]2Cc3ccc(OCC(=O)NO)cc3CN2C(=O)c2ccccc2)cc1
- pIC50 (A549): 5.23
- pIC50 (MDA-MB-231 [2]): 5.52

- pIC50 (Histone deacetylase 8): 6.30
Compound: COc1ccc(NC(=O)[C@@H]2Cc3ccc(OCC(=O)NO)cc3CN2C(=O)CCc2ccccc2)cc1
- pIC50 (A549): 5.32
- pIC50 (MDA-MB-231 [2]): 5.82

- pIC50 (Histone deacetylase 8): 6.12
Compound: O=C(COc1ccc2c(c1)CN(C(=O)CCc1ccccc1)[C@H](C(=O)Nc1ccccc1)C2)NO

- pIC50 (Histone deacetylase 8): 5.89
Compound: COc1ccc(NC(=O)[C@@H]2Cc3ccc(OCC(=O)NO)cc3CN2C(=O)[C@H](C)N)cc1

- pIC50 (Histone deacetylase 8): 6.94
Compound: COc1ccc(NC(=O)[C@@H]2Cc3ccc(OCC(=O)NO)cc3CN2C(=O)CCCc2ccccc2)cc1
- pIC50 (A549): 5.45
- pIC50 (MDA-MB-231 [2]): 5.56
